GASC1 inh: inhibitors of GASC-1 (KDM4C) histone demethylase, primary screen, biochemical, single concentration HTS. Lysine-specific demethylase 4C (Homo sapiens), Q9H3R0. GST-KDM4C 2-372, H3K9me3 peptide, LANCE TR-FRET. inhibition, % at 12.5 µM. 96,000 tested, 0.15% active. AID 720574, 2013;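 active = mean replicate inhibition above about 25%, with at least 55% of replicates also reaching it, limit read from the data, passing the limit was not always enough; inconclusive = only one of those two conditions met; inactive = neither condition met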
Target sequence (Q9H3R0 2-372 limits assumed): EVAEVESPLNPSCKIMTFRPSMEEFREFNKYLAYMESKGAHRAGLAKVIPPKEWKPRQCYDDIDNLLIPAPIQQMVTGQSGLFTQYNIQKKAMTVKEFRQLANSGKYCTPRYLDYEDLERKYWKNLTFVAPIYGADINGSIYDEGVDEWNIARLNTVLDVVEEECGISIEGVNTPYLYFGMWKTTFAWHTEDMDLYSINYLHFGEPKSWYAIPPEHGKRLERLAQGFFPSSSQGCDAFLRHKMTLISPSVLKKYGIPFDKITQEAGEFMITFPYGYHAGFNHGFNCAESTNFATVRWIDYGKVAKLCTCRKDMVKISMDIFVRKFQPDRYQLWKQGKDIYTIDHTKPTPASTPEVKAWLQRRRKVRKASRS
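System: N-terminal GST-fused human GASC-1 (KDM4C) fragment, residues 2-372; amount: enzyme final amount 10 nM; incubation: reaction 30 min RT, detection step 1 h RT; medium: HEPES buffer, pH 7.5, plus ascorbate; technique: LANCE TR-FRET, Eu antibody, ULight-streptavidin, EDTA, ex 340 nm, em 618/671 nm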
T cruzi growth-1: T. cruzi intracellular proliferation inhibitors, primary screen, cell-based, beta-gal Tulahuen parasites, NIH3T3 host, luminescence | T. cruzi beta-gal in NIH3T3, GalScreen luminescence, 90 h | 77,000 tested, 5.9% active | inhibition, % at 8.34 µM | AID 624255, 2012;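 active = mean inhibition above about 93%, with at least 55% of replicates each passing it, limit read from the data, passing the limit was not always enough; inconclusive = only one of those two conditions holds; inactive = neither condition holds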
IDH1 R132H inh: inhibitors of IDH1 R132H reductase, primary screen, biochemical, plate reader, single point | Isocitrate dehydrogenase [NADP] cytoplasmic (Homo sapiens), O75874 | diaphorase/resazurin fluorescence, 60 min | 70,000 tested, 0.18% active | AID 624101, 2012 | inhibition, % at 10 µM; in the data active = inhibition above about 34%; inconclusive = no clear call, values can overlap the other calls; inactive = below about 11%;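 note: 0% = DMSO and 100% = no enzyme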
Pf Dd2 growth: P. falciparum Dd2 growth inhibitors, primary screen, SYBR Green fluorescence, single dose replicates | 72 h; stronger effect = lower value | activity change, % at 10 µM | 94,000 tested, 2.3% active | AID 1159554, 2015; in the data active = activity change below about -80%; inconclusive = no clear call, values can overlap the other calls
T cruzi growth-2: T. cruzi intracellular proliferation inhibitors, confirmation, cell-based, NIH3T3 host, beta-gal parasite, luminescence, cherry-pick. shares compounds with T cruzi growth-1. T. cruzi beta-gal in NIH3T3, GalScreen luminescence, 90 h. inhibition, % at 8.35 µM. 5,600 tested, 72% active;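 active = mean replicate inhibition above about 95% and at least 55% of replicates individually reaching it, limit read from the data; inconclusive = only one of the two criteria is met; inactive = neither criterion is met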
T cruzi growth-3: inhibitors of intracellular T. cruzi replication, confirmation, NIH3T3 host cells, beta-gal parasites, cherry-pick, set 2. 5,600 tested, 21% active. T. cruzi beta-gal in NIH3T3, GalScreen luminescence, 90 h. AID 651740, 2012. shares compounds with T cruzi growth-1. inhibition, % at 2.09 µM;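 active = mean inhibition above about 95%, with at least 55% of replicates also reaching it, limit read from the data; inconclusive = meets just one of the two conditions; inactive = meets neither condition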;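 note: plate controls were neutral control median for no effect and positive control median for full effect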
3T3 cytotox: cytotoxicity in mouse NIH/3T3 fibroblasts, confirmation, cytotoxicity control for T. cruzi proliferation inhibitor project, cell-based, cherry-pick, single point; NIH/3T3 viability, CellTiter-Glo ATP luminescence, 90 h; cytotoxicity (signal decrease), % at 8.35 µM; AID 651742, 2012; shares compounds with T cruzi growth-1; 5,600 tested, 14% active;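 active = mean signal decrease across replicates above about 35% based on untreated-well scatter, with enough replicates individually passing, limit read from the data; inconclusive = no rule stated though some were filed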;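 note: 0% = median of neutral control wells and 100% = median of positive control wells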
3T3 cytotox 2: NIH/3T3 fibroblast cytotoxicity, confirmation, cytotoxicity control, cell-based, cherry-pick, single point, set 2; shares compounds with T cruzi growth-1; NIH/3T3 viability, CellTiter-Glo ATP luminescence, 90 h; inhibition, % at 24.9 µM; 5,600 tested, 56% active; AID 651744, 2012;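 active = mean loss of cell viability signal at or above a set limit, and enough replicates individually reaching it; inconclusive = meets only the mean limit or only the replicate share; inactive = meets neither condition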;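 note: 0% = median of neutral control wells and 100% = median of positive control wells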
Starred values were filed as active, the others as inactive; ? = inconclusive; / = no result shown. Most compounds without a hit are left out; they make up all but 5.8% or so of the library.

SMILES	GASC1 inh	T cruzi growth-1	IDH1 R132H inh	Pf Dd2 growth	T cruzi growth-2	T cruzi growth-3	3T3 cytotox	3T3 cytotox 2
COc1ccc(NC(=O)Nc2ccc3c(c2)C(=O)N([C@H](C)CO)C[C@@H](C)[C@H](CN(C)C(=O)Nc2ccc(C(F)(F)F)cc2)O3)cc1	-1	-193	3	-17	/	/	/	/
C[C@@H]1CCCCO[C@H](CN(C)S(=O)(=O)c2ccccc2)[C@@H](C)CN([C@@H](C)CO)C(=O)c2cc(NC(=O)Nc3ccc(C(F)(F)F)cc3)ccc2O1	-1	103*	-1	-82*	106*	109*	42*	70*
COc1cccc(S(=O)(=O)N2CCCCN3[C@H](C2)[C@@H](c2ccc(C#CCC(C)C)cc2)[C@@H]3CO)c1	1	90	/	-19	/	/	/	/
C[C@@H]1CCCCO[C@H](CN(C)Cc2ccc(C(F)(F)F)cc2)[C@@H](C)CN([C@H](C)CO)C(=O)c2cc(NS(=O)(=O)c3cccs3)ccc2O1	0	23	/	-6	/	/	/	/
C[C@@H]1CCCCO[C@@H](CN(C)CC2CCCCC2)[C@H](C)CN([C@H](C)CO)C(=O)c2cc(NC(=O)c3ccccc3)ccc2O1	-1	117*	/	-70	112*	?	20	105*
CC(C)NC(=O)Nc1ccc2c(c1)CC(=O)N([C@@H](C)CO)C[C@@H](C)[C@H](CN(C)Cc1ccc(Oc3ccccc3)cc1)O2	3	101*	0	?	107*	42	30	104*
C[C@H]1CN([C@@H](C)CO)S(=O)(=O)c2ccc(C3=CCCC3)cc2O[C@@H]1CN(C)C(=O)Nc1ccc2c(c1)OCO2	6	109*	0	-53	96*	53	9	28*
Cc1ccc(S(=O)(=O)N(C)C[C@@H]2Oc3cc(C4=CCCC4)ccc3S(=O)(=O)N([C@H](C)CO)C[C@@H]2C)cc1	1	/	-37	-71	/	/	/	/
C[C@H]1CCCCO[C@@H](CN(C)C(=O)Cc2ccccc2)[C@@H](C)CN([C@@H](C)CO)C(=O)c2cc(NS(=O)(=O)c3ccccc3)ccc2O1	1	/	1	-58	/	/	/	/
C[C@@H]1CN([C@H](C)CO)C(=O)c2cc(NC(=O)Nc3ccc(F)cc3)ccc2O[C@@H](C)CCCCO[C@@H]1CN(C)S(=O)(=O)c1ccccc1	17	103*	10	-82*	83	-13	-13	-3
C[C@@H]1CN([C@H](C)CO)S(=O)(=O)c2ccc(C#CCN(C)C)cc2O[C@@H]1CN(C)C(=O)CC1CC1	9	85	-1	31	/	/	/	/
C/C=C/c1ccc2c(c1)O[C@H](CN(C)S(=O)(=O)c1ccccc1OC)[C@@H](C)CN([C@H](C)CO)S2(=O)=O	-2	117*	-6	-56	106*	86	39*	?
C[C@H](CO)N1C[C@H](C)[C@@H](CN(C)CC2CCCCC2)Oc2ccc(NC(=O)Nc3ccc4c(c3)OCO4)cc2CC1=O	0	16	/	-41	/	/	/	/
C[C@@H]1CN([C@@H](C)CO)C(=O)c2cccc(NC(=O)c3ccc(-c4nccs4)cc3)c2O[C@H]1CN(C)C(=O)Nc1ccc(F)cc1	2	4	-2	-27	/	/	/	/
C[C@@H]1CN([C@H](C)CO)C(=O)c2cccc(NS(=O)(=O)c3ccc(Cl)cc3)c2O[C@H]1CN(C)Cc1ccc(Oc2ccccc2)cc1	3	?	-1	-59	110*	64	-12	24
COc1ccc(NC(=O)Nc2ccc3c(c2)C(=O)N([C@@H](C)CO)C[C@H](C)[C@H](CN(C)Cc2ccc4c(c2)OCO4)OCCCC[C@@H](C)O3)cc1	0	103*	1	-67	103*	54	0	8
CCCNC(=O)N(C)C[C@H]1Oc2cc(C#CCN(C)C)ccc2S(=O)(=O)N([C@@H](C)CO)C[C@H]1C	2	41	-1	3	/	/	/	/
C[C@@H]1CN([C@@H](C)CO)C(=O)c2cc(C#Cc3ccccc3F)cnc2O[C@@H]1CN(C)S(=O)(=O)c1ccccc1F	-5	98*	-3	-61	95*	80	56*	61*
Cc1noc(C)c1S(=O)(=O)N(C)C[C@@H]1OCCCC[C@@H](C)Oc2ccc(NC(=O)CCC(F)(F)F)cc2C(=O)N([C@H](C)CO)C[C@H]1C	2	5	-7	7	/	/	/	/
COc1cccc(NC(=O)N(C)C[C@@H]2Oc3ncc(C#Cc4ccc(F)cc4)cc3C(=O)N([C@@H](C)CO)C[C@H]2C)c1	-2	113*	/	-39	112*	111*	31	14
C[C@@H]1CN([C@@H](C)CO)C(=O)c2cc(NC(=O)CCCN(C)C)ccc2O[C@H]1CN(C)S(C)(=O)=O	-1	-20	/	9	/	/	/	/
Cc1ccc(S(=O)(=O)NCC[C@@H]2CC[C@@H](NC(=O)c3cccc(F)c3)[C@@H](CO)O2)cc1	0	22	-1	13	/	/	/	/
Cc1ccc(-c2ccc3c(c2)O[C@@H](CN(C)Cc2ccncc2)[C@@H](C)CN([C@@H](C)CO)S3(=O)=O)cc1	-1	120*	2	-66	92	91	64*	90*
CCCC#Cc1ccc2c(c1)O[C@H](CN(C)C(=O)c1ccccc1)[C@H](C)CN([C@H](C)CO)S2(=O)=O	0	98*	0	-66	107*	81	-3	58*
C[C@H](CO)N1C[C@H](C)[C@@H](CN(C)Cc2ccc(C(F)(F)F)cc2)Oc2ccc(NC(=O)Cc3cn(C)c4ccccc34)cc2CC1=O	-2	87	3	-21	/	/	/	/
CNC[C@@H]1Oc2cc(C#C[C@H](C)O)ccc2S(=O)(=O)N([C@@H](C)CO)C[C@H]1C	0	12	/	-53	/	/	/	/
CCCNC(=O)N1[C@H](C#N)[C@@H](c2ccc(C#Cc3cccc(F)c3)cc2)[C@@H]1CO	-2	100*	/	-54	102*	92	9	-2
C/C=C/c1cnc2c(c1)C(=O)N([C@H](C)CO)C[C@H](C)[C@@H](CN(C)Cc1ccccc1F)O2	1	/	-1	-8	/	/	/	/
CN1c2ccc(-c3ccccc3F)cc2[C@H]2[C@H](CCN2C(=O)Cc2ccccn2)[C@@H]1CO	3	88	/	-16	/	/	/	/
